≈ marks a conversion by molar mass, not a printed value. Calls of active or inactive are those of the source. The calls are words filed in the database; no cut-off is given here.
How the values were obtained:
Aspergillus flavus [1] = test: Antifungal activity against Aspergillus flavus MTCC 1021 assessed as zone of inhibition at 20 uM after 48 hrs by disc diffusion method; type: functional
Summary of the method: (§1)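 Spores from 4-day potato dextrose agar cultures, suspended in sterile water at 1.5 × 10⁵ CFU/mL. 0.2 mL was spread on potato dextrose agar. 5 mm filter-paper discs soaked with test compound were laid on the lawn. Incubation was 48 h at 28 °C, then the inhibition zone was measured in mm. Fluconazole was the positive control and acetone the negative control.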

Escherichia coli [2] = test: Antimicrobial activity against Escherichia coli ATCC 35218 assessed as diameter of inhibition zone at 80 uM after 24 hrs by Kirby -Baur disc diffusion method; type: functional; settings: ATCC 35218, 24 h, read-out: DIZ
Summary of the method: (§2)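 Kirby-Bauer disc diffusion was used. Acetone stocks (160 µM) were serially doubled down to 80, 40 and 20 µM. 4 µL of each went onto 5 mm sterile paper discs, which were dried 30 min at 50 °C. Inoculum was 1.5 × 10⁸ CFU/mL diluted to 3 × 10² CFU/mL, and 50 µL was spread on Mueller-Hinton agar. After 24 h at 37 °C the inhibition-zone diameter was measured. Ciprofloxacin served as positive control.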

Trichoderma viride [3] = test: Antifungal activity against Trichoderma viride MTCC 1107 assessed as zone of inhibition at 40 uM after 48 hrs by disc diffusion method; type: functional; settings: MTCC 1107, 48 h, read-out: IZ; summary of the method: as §1
Salmonella typhi [4] = test: Antimicrobial activity against Salmonella typhi ATCC 23564 assessed as diameter of inhibition zone at 80 uM after 24 hrs by Kirby -Baur disc diffusion method; type: functional, Salmonella enterica subsp. enterica serovar Typhi; settings: Salmonella enterica, ATCC 23564, 24 h; read-out: DIZ
Salmonella typhi [5] = test: Antimicrobial activity against Salmonella typhi ATCC 23564 after 24 hrs by broth micro serial dilution method; type: functional, Salmonella enterica subsp. enterica serovar Typhi; settings: Salmonella enterica, ATCC 23564, 24 h
Aspergillus flavus [6] = test: Antifungal activity against Aspergillus flavus MTCC 1021 after 48 hrs; type: functional; settings: MTCC 1021, 48 h
Aspergillus niger [7] = test: Antifungal activity against Aspergillus niger MTCC 1108 assessed as zone of inhibition at 40 uM after 48 hrs by disc diffusion method; type: functional; settings: MTCC 1108, 48 h, read-out: IZ; summary of the method: as §1
Aspergillus niger [8] = test: Antifungal activity against Aspergillus niger MTCC 1108 assessed as zone of inhibition at 80 uM after 48 hrs by disc diffusion method; type: functional; settings: MTCC 1108, 48 h, read-out: IZ; summary of the method: as §1
Pseudomonas aeruginosa [9] = test: Antimicrobial activity against Pseudomonas aeruginosa ATCC 15499 after 24 hrs by broth micro serial dilution method; type: functional; settings: ATCC 15499, 24 h
Summary of the method: (§3)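 This was broth microdilution in autoclaved Mueller-Hinton broth. 150 µL of compound per well was serially diluted […], and 50 µL of test organism was added. Plates were incubated 24 h at 37 °C and optical density was read.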

Salmonella typhi [10] = test: Antimicrobial activity against Salmonella typhi ATCC 23564 assessed as diameter of inhibition zone at 40 uM after 24 hrs by Kirby -Baur disc diffusion method; type: functional, Salmonella enterica subsp. enterica serovar Typhi; settings: Salmonella enterica, ATCC 23564, 24 h; read-out: DIZ
Aspergillus niger [11] = test: Antifungal activity against Aspergillus niger MTCC 1108 after 48 hrs; type: functional; settings: MTCC 1108, 48 h
Escherichia coli [12] = test: Antimicrobial activity against Escherichia coli ATCC 35218 assessed as diameter of inhibition zone at 40 uM after 24 hrs by Kirby -Baur disc diffusion method; type: functional; settings: ATCC 35218, 24 h, read-out: DIZ; summary of the method: as §2
Mus musculus = test: Antiinflammatory activity in mouse assessed as inhibition of carrageenan-induced increase in paw volume at 200 mg/kg administered 1 hr prior to carrageenan challenge measured after 3 hrs relative to control; type: functional
Summary of the method: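 Mice were fasted 2 h and placed in groups of five. Controls received saline i.p. Phenylbutazone was given at 100 mg/kg i.p., curcumin at 200 mg/kg i.p., and derivatives at 200 mg/kg. After 1 h, 0.1 mL of 1% carrageenan in saline was injected subplantar into the right hind paw. Paw volume was followed by plethysmometer for 3 h, and % inhibition was calculated as (Vc − Vt)/Vc × 100.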

Staphylococcus aureus [13] = test: Antimicrobial activity against Staphylococcus aureus ATCC 11632 assessed as diameter of inhibition zone at 40 uM after 24 hrs by Kirby -Baur disc diffusion method; type: functional; settings: ATCC 11632, 24 h, read-out: DIZ; summary of the method: as §2
Escherichia coli [14] = test: Antimicrobial activity against Escherichia coli ATCC 35218 after 24 hrs by broth micro serial dilution method; type: functional; settings: ATCC 35218, 24 h; summary of the method: as §3
Staphylococcus aureus [15] = test: Antimicrobial activity against Staphylococcus aureus ATCC 11632 after 24 hrs by broth micro serial dilution method; type: functional; settings: ATCC 11632, 24 h; summary of the method: as §3
Staphylococcus aureus [16] = test: Antimicrobial activity against Staphylococcus aureus ATCC 11632 assessed as diameter of inhibition zone at 80 uM after 24 hrs by Kirby -Baur disc diffusion method; type: functional; settings: ATCC 11632, 24 h, read-out: DIZ; summary of the method: as §2
Escherichia coli [17] = test: Antimicrobial activity against Escherichia coli ATCC 35218 assessed as diameter of inhibition zone at 20 uM after 24 hrs by Kirby -Baur disc diffusion method; type: functional; settings: ATCC 35218, 24 h, read-out: DIZ; summary of the method: as §2
Salmonella typhi [18] = test: Antimicrobial activity against Salmonella typhi ATCC 23564 assessed as diameter of inhibition zone at 20 uM after 24 hrs by Kirby -Baur disc diffusion method; type: functional, Salmonella enterica subsp. enterica serovar Typhi; settings: Salmonella enterica, ATCC 23564, 24 h; read-out: DIZ
Pseudomonas aeruginosa [19] = test: Antimicrobial activity against Pseudomonas aeruginosa ATCC 15499 assessed as diameter of inhibition zone at 80 uM after 24 hrs by Kirby -Baur disc diffusion method; type: functional; settings: ATCC 15499, 24 h, read-out: DIZ; summary of the method: as §2
HepG2 = test: Cytotoxicity against human HepG2 cells after 24 hrs by MTT assay; type: functional, cell-based
Summary of the method: (§4)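 The MTT assay seeded 5 × 10⁴ cells per well and grew them 24 h in RPMI 1640 with compound at 2.5–200 µM. Medium without cells was the blank and adriamycin the positive control. MTT was added for 4 h at 37 °C, formazan was solubilised, and absorbance was read at 570 nm. IC50 is the concentration that cuts viability 50% against untreated cells.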

Curvularia lunata [20] = test: Antifungal activity against Curvularia lunata MTCC 581 assessed as zone of inhibition at 80 uM after 48 hrs by disc diffusion method; type: functional; settings: MTCC 581, 48 h, read-out: IZ; summary of the method: as §1
Bacillus cereus [21] = test: Antimicrobial activity against Bacillus cereus MTCC 7350 assessed as diameter of inhibition zone at 40 uM after 24 hrs by Kirby -Baur disc diffusion method; type: functional; settings: MTCC 7350, 24 h, read-out: DIZ; summary of the method: as §2
Aspergillus niger [22] = test: Antifungal activity against Aspergillus niger MTCC 1108 assessed as zone of inhibition at 20 uM after 48 hrs by disc diffusion method; type: functional; settings: MTCC 1108, 48 h, read-out: IZ; summary of the method: as §1
Bacillus cereus [23] = test: Antimicrobial activity against Bacillus cereus MTCC 7350 after 24 hrs by broth micro serial dilution method; type: functional; settings: MTCC 7350, 24 h; summary of the method: as §3
Curvularia lunata [24] = test: Antifungal activity against Curvularia lunata MTCC 581 assessed as zone of inhibition at 40 uM after 48 hrs by disc diffusion method; type: functional; settings: MTCC 581, 48 h, read-out: IZ; summary of the method: as §1
Trichoderma viride [25] = test: Antifungal activity against Trichoderma viride MTCC 1107 after 48 hrs; type: functional; settings: MTCC 1107, 48 h
HeLa = test: Cytotoxicity against human HeLa cells after 24 hrs by MTT assay; type: functional, cell-based; summary of the method: as §4
Trichoderma viride [26] = test: Antifungal activity against Trichoderma viride MTCC 1107 assessed as zone of inhibition at 80 uM after 48 hrs by disc diffusion method; type: functional; settings: MTCC 1107, 48 h, read-out: IZ; summary of the method: as §1
Curvularia lunata [27] = test: Antifungal activity against Curvularia lunata MTCC 581 after 48 hrs; type: functional; settings: MTCC 581, 48 h
HCT-116 = test: Cytotoxicity against human HCT116 cells after 24 hrs by MTT assay; type: functional, cell-based; summary of the method: as §4
Aspergillus flavus [28] = test: Antifungal activity against Aspergillus flavus MTCC 1021 assessed as zone of inhibition at 80 uM after 48 hrs by disc diffusion method; type: functional; settings: MTCC 1021, 48 h, read-out: IZ; summary of the method: as §1
Staphylococcus aureus [29] = test: Antimicrobial activity against Staphylococcus aureus ATCC 11632 assessed as diameter of inhibition zone at 20 uM after 24 hrs by Kirby -Baur disc diffusion method; type: functional; settings: ATCC 11632, 24 h, read-out: DIZ; summary of the method: as §2
Pseudomonas aeruginosa [30] = test: Antimicrobial activity against Pseudomonas aeruginosa ATCC 15499 assessed as diameter of inhibition zone at 20 uM after 24 hrs by Kirby -Baur disc diffusion method; type: functional; summary of the method: as §2
Bacillus cereus [31] = test: Antimicrobial activity against Bacillus cereus MTCC 7350 assessed as diameter of inhibition zone at 20 uM after 24 hrs by Kirby -Baur disc diffusion method; type: functional; settings: MTCC 7350, 24 h, read-out: DIZ; summary of the method: as §2
Aspergillus flavus [32] = test: Antifungal activity against Aspergillus flavus MTCC 1021 assessed as zone of inhibition at 40 uM after 48 hrs by disc diffusion method; type: functional; settings: MTCC 1021, 48 h, read-out: IZ; summary of the method: as §1
Pseudomonas aeruginosa [33] = test: Antimicrobial activity against Pseudomonas aeruginosa ATCC 15499 assessed as diameter of inhibition zone at 40 uM after 24 hrs by Kirby -Baur disc diffusion method; type: functional; settings: ATCC 15499, 24 h, read-out: DIZ; summary of the method: as §2
Trichoderma viride [34] = test: Antifungal activity against Trichoderma viride MTCC 1107 assessed as zone of inhibition at 20 uM after 48 hrs by disc diffusion method; type: functional; settings: MTCC 1107, 48 h, read-out: IZ; summary of the method: as §1
Bacillus cereus [35] = test: Antimicrobial activity against Bacillus cereus MTCC 7350 assessed as diameter of inhibition zone at 80 uM after 24 hrs by Kirby -Baur disc diffusion method; type: functional; settings: MTCC 7350, 24 h, read-out: DIZ; summary of the method: as §2
QG-56 = test: Cytotoxicity against human QG56 cells after 24 hrs by MTT assay; type: functional, cell-based; summary of the method: as §4
Curvularia lunata [36] = test: Antifungal activity against Curvularia lunata MTCC 581 assessed as zone of inhibition at 20 uM after 48 hrs by disc diffusion method; type: functional; settings: MTCC 581, 48 h, read-out: IZ; summary of the method: as §1

## COc1ccc(NS(=O)(=O)c2ccc(/N=C(/C=C(O)/C=C/c3ccc(O)c(OC)c3)\C=C\c3ccc(O)c(OC)c3)cc2)nn1
Aspergillus flavus [1]
  inhibition zone (IZ): inactive
Escherichia coli [2]
  zone of inhibition at 80 µM: 21 mm
Trichoderma viride [3]
  zone of inhibition at 40 µM: 16 mm
Salmonella typhi [4]
  zone of inhibition at 80 µM: 19 mm
Salmonella typhi [5]
  MIC: 20 µM (≈ 12.6 µg/mL)
Aspergillus flavus [6]
  MIC: > 80 µM
Aspergillus niger [7]
  zone of inhibition at 40 µM: 14 mm
Aspergillus niger [8]
  zone of inhibition at 80 µM: 14 mm
Pseudomonas aeruginosa [9]
  MIC: 20 µM (≈ 12.6 µg/mL)
Salmonella typhi [10]
  zone of inhibition at 40 µM: 16 mm
Aspergillus niger [11]
  MIC: 40 µM (≈ 25.2 µg/mL)
Escherichia coli [12]
  zone of inhibition at 40 µM: 18 mm
Mus musculus
  inhibition in vivo at 200 mg/kg: 35.4%
Staphylococcus aureus [13]
  zone of inhibition at 40 µM: 14 mm
Escherichia coli [14]
  MIC: 20 µM (≈ 12.6 µg/mL)
Staphylococcus aureus [15]
  MIC: 20 µM (≈ 12.6 µg/mL)
Staphylococcus aureus [16]
  zone of inhibition at 80 µM: 17 mm
Escherichia coli [17]
  zone of inhibition at 20 µM: 16 mm
Salmonella typhi [18]
  zone of inhibition at 20 µM: 13 mm
Pseudomonas aeruginosa [19]
  zone of inhibition at 80 µM: 14 mm
HepG2
  IC50: 25 µM
Curvularia lunata [20]
  zone of inhibition at 80 µM: 18 mm
Bacillus cereus [21]
  zone of inhibition at 40 µM: 11 mm
Aspergillus niger [22]
  zone of inhibition at 20 µM: 10 mm
Bacillus cereus [23]
  MIC: 20 µM (≈ 12.6 µg/mL)
Curvularia lunata [24]
  zone of inhibition at 40 µM: 15 mm
Trichoderma viride [25]
  MIC: 20 µM (≈ 12.6 µg/mL)
HeLa
  IC50: 50 µM
Trichoderma viride [26]
  zone of inhibition at 80 µM: 19 mm
Curvularia lunata [27]
  MIC: 20 µM (≈ 12.6 µg/mL)
HCT-116
  IC50: 25 µM
Aspergillus flavus [28]
  zone of inhibition at 80 µM: 10 mm
Staphylococcus aureus [29]
  zone of inhibition at 20 µM: 9 mm
Pseudomonas aeruginosa [30]
  diameter of the inhibition zone (DIZ): inactive
Bacillus cereus [31]
  zone of inhibition at 20 µM: 9 mm
Aspergillus flavus [32]
  zone of inhibition at 40 µM: 9 mm
Pseudomonas aeruginosa [33]
  zone of inhibition at 40 µM: 10 mm
Trichoderma viride [34]
  zone of inhibition at 20 µM: 12 mm
Bacillus cereus [35]
  zone of inhibition at 80 µM: 14 mm
QG-56
  IC50: 25 µM
Curvularia lunata [36]
  zone of inhibition at 20 µM: 12 mm

Reference: ChEMBL document CHEMBL2384906, “Biological activity, design, synthesis and structure activity relationship of some novel derivatives of curcumin containing sulfonamides” (Eur J Med Chem, 2013)
